Data on 2 molecules can be found in ChEMBL document CHEMBL2157989, “Synthesis and biological evaluation of antibody conjugates of phosphate prodrugs of cytotoxic DNA alkylators for the targeted treatment of cancer” (J Med Chem, 2012).

Series [1] is described as follows: Cytotoxicity against human NAMALWA cells assessed as cell survival after 72 hrs by clonogenic assay. The format is functional, cell-based. The settings on record: NAMALVA. In short, it runs like this: (§1)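 Cells were kept in RPMI 1640 with 10% heat-inactivated FBS at 37 °C and 6% CO₂. They were plated at 1000–5000 cells/well and exposed to 0–3 nM test agent for 72 h. Medium was then replaced and colonies grew for 7–10 days in total after plating. Colonies were fixed and stained with 0.2% crystal violet in 10% formalin/PBS, then counted. Surviving fraction = colonies in treated wells / colonies in control wells; IC₅₀ was taken from this.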

A short description of series [2]: Solubility in THF at 1.5 mg sonicated for 45 mins followed by centrifugation for 45 mins by UV/Vis spectroscopy. In kind it is physicochemical. The settings on record: 0.75 h.
The nature of series [3]: Solubility in DMF at 1.5 mg sonicated for 45 mins followed by centrifugation for 45 mins by UV/Vis spectroscopy. The format is physicochemical. Particulars: 0.75 h. In short, it runs like this:
(§2)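 Solid compound (~1.5 mg) in the stated solvent was sonicated 45 min, then centrifuged at 1400g for 45 min. The supernatant concentration was read by UV/vis at 340 nm, using ε = 41500 M⁻¹ cm⁻¹ for the free phenols and 34500 M⁻¹ cm⁻¹ for the phosphate prodrugs (pH 7.0 values).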

Series [4] relates to HL-60. As to the kind of experiment: Cytotoxicity against human HL60 cells assessed as cell survival after 72 hrs by clonogenic assay. In kind it is functional, cell-based. The settings on record: HL-60, 72 h. In short, it runs like this:
as §1

Series [5] in a line: Solubility of the compound in 20% DMA and 80% buffer at pH 7 at 1.5 mg sonicated for 45 mins followed by centrifugation for 45 mins by UV/Vis spectroscopy. In kind it is physicochemical. In outline:
(§3)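 About 1.5 mg of compound is sonicated for 45 min in pH 7.0 buffer containing 10% or 20% DMA, then centrifuged at 1400g for 45 min. Supernatant concentration is read by UV/vis at 340 nm. ε at pH 7.0 is 41500 M⁻¹ cm⁻¹ for DC1–SR₂ compounds and 34500 M⁻¹ cm⁻¹ for phosphate prodrugs.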

A short description of series [6]: Solubility in ethyl acetate at 1.5 mg sonicated for 45 mins followed by centrifugation for 45 mins by UV/Vis spectroscopy. The format is physicochemical. The settings on record: 0.75 h. In outline:
as §2

Series [7] in a line: Solubility in hexane at 1.5 mg sonicated for 45 mins followed by centrifugation for 45 mins by UV/Vis spectroscopy. In kind it is physicochemical. The settings on record: 0.75 h. In outline: as §2
Series [8] can be described thus: Solubility in dioxane at 1.5 mg sonicated for 45 mins followed by centrifugation for 45 mins by UV/Vis spectroscopy. Particulars: 0.75 h. The format is physicochemical.
Series [9] in a line: Solubility in DMA at 1.5 mg sonicated for 45 mins followed by centrifugation for 45 mins by UV/Vis spectroscopy. The format is physicochemical. The settings on record: 0.75 h. In outline:
as §2

The nature of series [10]: Solubility in chloroform at 1.5 mg sonicated for 45 mins followed by centrifugation for 45 mins by UV/Vis spectroscopy. In kind it is physicochemical. Particulars: 0.75 h. In outline: as §2
Series [11] is described as follows: Solubility in ethanol at 1.5 mg sonicated for 45 mins followed by centrifugation for 45 mins by UV/Vis spectroscopy. The settings on record: 0.75 h. The format is physicochemical. In short, it runs like this: as §2
Series [12] is described as follows: Solubility of the compound in 5% DMA and 95% buffer at pH 7 at 1.5 mg sonicated for 45 mins followed by centrifugation for 45 mins by UV/Vis spectroscopy. In kind it is physicochemical. In short, it runs like this: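 For buffers with 5% or less DMA, a 50 mM stock of compound in DMA is diluted 20–100 times into pH 7.0 buffer. It is then sonicated for 45 min and centrifuged at 1400g for 45 min. Supernatant is quantified by UV/vis at 340 nm, with ε of 41500 (DC1–SR₂ compounds) or 34500 M⁻¹ cm⁻¹ (phosphate prodrugs).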

The nature of series [13]: Solubility in water at 1.5 mg sonicated for 45 mins followed by centrifugation for 45 mins by UV/Vis spectroscopy. Particulars: 0.75 h. In kind it is physicochemical. In short, it runs like this: as §2
Series [14] in a line: Solubility in acetone at 1.5 mg sonicated for 45 mins followed by centrifugation for 45 mins by UV/Vis spectroscopy. The settings on record: 0.75 h. In kind it is physicochemical.
Series [15] relates to Ramos. Put plainly: Cytotoxicity against human Ramos cells assessed as cell survival after 72 hrs by clonogenic assay. The format is functional, cell-based. In outline:
as §1

Series [16] deals with COLO 205. As to the kind of experiment: Cytotoxicity against human COLO205 cells assessed as cell survival after 72 hrs by clonogenic assay. In kind it is functional, cell-based. The settings on record: COLO 205, 72 h. In short, it runs like this: as §1
A short description of series [17]: Solubility in methanol at 1.5 mg sonicated for 45 mins followed by centrifugation for 45 mins by UV/Vis spectroscopy. The format is physicochemical. Particulars: 0.75 h. In short, it runs like this:
as §2

The nature of series [18]: Solubility in DMSO at 1.5 mg sonicated for 45 mins followed by centrifugation for 45 mins by UV/Vis spectroscopy. The format is physicochemical. The settings on record: 0.75 h. In outline: as §2
Series [19] can be described thus: Solubility of the compound in 100% buffer at pH 7 at 1.5 mg sonicated for 45 mins followed by centrifugation for 45 mins by UV/Vis spectroscopy. In kind it is physicochemical.
The nature of series [20]: Solubility in dichloromethane at 1.5 mg sonicated for 45 mins followed by centrifugation for 45 mins by UV/Vis spectroscopy. In kind it is physicochemical. Particulars: 0.75 h.
Series [21] can be described thus: Solubility of the compound in 10% DMA and 90% buffer at pH 7 at 1.5 mg sonicated for 45 mins followed by centrifugation for 45 mins by UV/Vis spectroscopy. The format is physicochemical. In outline: as §3
Series [22] is described as follows: Solubility in toluene at 1.5 mg sonicated for 45 mins followed by centrifugation for 45 mins by UV/Vis spectroscopy. The format is physicochemical. The settings on record: 0.75 h. In outline: as §2

Each structure is given as a SMILES string. Converted amounts (≈) assume the structure as drawn. Where only a bound is given, the exact number is not on record here.

For the molecule `CSSCCC(=O)Nc1ccc2[nH]c(C(=O)Nc3ccc4[nH]c(C(=O)N5C[C@@H](CCl)c6c5cc(O)c5ccccc65)cc4c3)cc2c1`, the IC50 was determined as 10 pM in [1], 32 pM in [4], 22 pM in series [15] and 250 pM in series [16]. For the same molecule, the solubility result is reported as “soluble” in [2]; “soluble” in series [3]; “Insoluble” in series [6]; “Insoluble” in series [7]; “soluble” in [8]; “soluble” in series [9]. Further, the solubility result is “Insoluble” in [10]; “Insoluble” in series [11]; “Insoluble” in series [13]; “soluble” in [14]; “Insoluble” in series [17]; “soluble” in [18]. Also, the solubility result in series [20] and in series [22] was “Insoluble” each time. Moreover, the solubility at 0.75 h in series [5] is 3 µM (≈ 2.05 µg/mL); in series [12], under 1 µM; in series [19], under 0.1 µM; in series [21], 1 µM (≈ 0.684 µg/mL).

In the case of `CSSC(C)(C)CCC(=O)Nc1ccc2[nH]c(C(=O)Nc3ccc4[nH]c(C(=O)N5C[C@@H](CCl)c6c5cc(O)c5ccccc65)cc4c3)cc2c1`, the IC50 in series [1] stood at 21 pM; in series [4] it was 25 pM; in [15], 18 pM; in series [16], 220 pM. Besides, the solubility entry in series [2] is “soluble”; in [3] it was “soluble”; in [6], “Insoluble”; in [7], “Insoluble”; in [8], “soluble”; in [9], “soluble”. Moreover, the solubility result in series [10] is “Insoluble”; in series [11], “Insoluble”; in series [13], “Insoluble”; in [14], “soluble”; in series [17], “Insoluble”; in series [18], “soluble”. Also, the solubility result in [20] and in series [22] was “Insoluble” each time. The solubility at 0.75 h in series [5] is 3 µM (≈ 2.18 µg/mL); in series [12], under 1 µM; in [19], under 0.1 µM; in series [21], 1 µM (≈ 0.726 µg/mL).

The IC50 is the concentration that inhibits the measured activity by half. One may read the solubility as the concentration that dissolves in the medium under given conditions. A high value points to much dissolved substance.
